High-throughput results as filed in PubChem.
Most compounds without a hit are left out; they make up all but 2.9% or so of the library.
TRPC4 PAM: allosteric potentiators of mouse TRPC4 channel. AID 2227. B-score at 10 µM. 310,000 tested, 0.42% active. HEK293 TRPC4beta/mu-opioid, DAMGO EC20, Fluo-4 Ca2+ flux; active compounds read high. Q9QUQ5;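 active = B-score of calcium response area above 5 SD of library B-scores, with initial fluorescence ratio within 5 SD of library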;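 note: B-score of integrated fluorescence ratio over time as area under calcium response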
TRPC6 inhibitor: inhibitors of mouse TRPC6 channel; 310,000 tested, 1.1% active; Q61143; B-score at 10 µM; HEK293-TRPC6, membrane potential dye, ACh-evoked depolarization; active compounds read low;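 active = B-score under library mean minus 3 SD, initial fluorescence not abnormally high, positive integrated signal ratio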;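 note: B-score derived from integrated fluorescence ratio over the kinetic read; more negative B-score means stronger inhibition of depolarization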
Kir21 inh: inhibitors of mouse Kir2.1 inward-rectifier potassium channel; P35561; HEK293-Kir2.1, FluxOR thallium flux fluorescence; active compounds read low; B-score at 10 µM; 310,000 tested, 0.85% active;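 active = fluorescence ratio B-score at or below minus 3 SD of library scores, with starting-brightness B-score within 2 SD, cut at about -4.2 in these data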;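 note: channel flux triggered by added potassium and thallium sulfate stimulus; B-score of peak minus minimum fluorescence over baseline after thallium stimulus; more negative B-score means stronger Kir2.1 block with less thallium influx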
TRPC4 block: TRPC4 (mouse) channel inhibition; Q9QUQ5; HEK293 TRPC4beta/mu-opioid, DAMGO-evoked Fluo4 calcium flux; active compounds read low; B-score at 10 µM; 300,000 tested, 0.39% active;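 active = B-score over 3 SD under the library average, no early fluorescence shift, positive overall ratio signal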
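material = TRPC4beta/mu-opioid receptor HEK293 cell line | probe or stimulus = sequential submaximal and maximal DAMGO stimulation | compound dosing = one concentration per compound | measured by = Fluo4 Ca2+ flux fluorescence | evaluation = integrated fluorescence ratio relative to baseline, converted to per-well B score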
TRPC4 act: TRPC4 (mouse) channel activation. Q9QUQ5. HEK293 TRPC4beta/mu-opioid, Fluo4 calcium fluorescence; active compounds read high. 310,000 tested, 0.49% active. B-score at 10 µM;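 active = B-score above 5 SD of library B-scores, and initial fluorescence ratio not above library mean plus 5 SD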;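 note: positive B-score marks a calcium rise read as TRPC4 activation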
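Assay system: HEK293 stable line with TRPC4beta plus mu-opioid receptor. Times: dye 45 min RT, read 110 s. Measured by: kinetic Fluo4 calcium fluorescence. Measure: B score of integrated ratio. Controls: assay buffer as low control, maximal DAMGO as high control.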
TRPC6 activator: activates the mouse TRPC6 cation channel; Q61143; HEK293-TRPC6 membrane potential dye fluorescence; active compounds read high; B-score at 10 µM; 310,000 tested, 0.13% active; AID 2550;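 active = B-score of the integrated fluorescence ratio above library mean plus 3 SD, and starting fluorescence ratio within library mean plus 5 SD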;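 note: higher score means more depolarization so channel activation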
Starred values were filed as active, the others as inactive; i = inactive.

SMILES	TRPC4 PAM	TRPC6 inhibitor	Kir21 inh	TRPC4 block	TRPC4 act	TRPC6 activator
N#Cc1nc(Cc2cccc3ccccc23)oc1NCCCn1ccnc1	i	i	-4.2	i	i	i
O=C1CSC(c2ccccc2F)N1c1cc(Cl)ccc1O (configuration not stated)	i	i	-6*	i	i	i
COc1cc(/C=C2\C(=O)N(c3ccc(NC(C)=O)cc3)N=C2c2ccccc2)ccc1O	15*	i	-2.5	i	i	i
COC(=O)[C@@]12CCCCN1[C@H](c1ccc(-c3ccccc3)cc1)[C@@H]1C(=O)N(C)C(=O)[C@@H]12	18*	i	-0.44	i	i	i
COc1ccccc1NS(=O)(=O)c1cc(C)ccc1C	i	i	-4.6*	i	i	i
CCOC(=O)C1(CCOc2ccccc2)CCN(Cc2ccc(-n3cccn3)cc2)CC1	i	i	-0.55	-7*	i	i
COc1ccc(-c2cc(C(=O)N3CC(C)CC(C)C3)c3ccccc3n2)cc1 (configuration not stated)	18*	i	-0.04	i	i	i
CCOC(=O)c1c(C)n(-c2ccc(C)cc2)c2ccc(OCC(O)CNCCCO)cc12 (configuration not stated)	i	i	-2.7	i	i	i
CCN1CCN(c2ccc(S(=O)(=O)N3CCCCC3)cc2NC(=O)Cc2ccc(Cl)c(Cl)c2)CC1	i	i	-2.9	i	43*	i
CSc1ccccc1C(=O)N1CCCC(CCC(=O)NCc2ccc(F)c(F)c2)C1 (configuration not stated)	i	i	-0.42	i	i	i
OCCC1CN(Cc2cc(F)ccc2F)CCN1CCCc1ccccc1 (configuration not stated)	i	i	-0.23	i	i	i
Cc1[nH]c2c(ccc3ccccc32)c1C1C(CCN)C1(C)C (configuration not stated)	i	i	-4.1	i	70*	i
CC1CC(C)C[N+](=C2C=C(N3CCCC3)CC(C)(C)C2)C1 (configuration not stated)	i	i	-5.8*	i	i	i
CCCCc1ccc(NC(=O)CSc2nnc(C)c(=O)n2N)cc1	24*	i	1.4	i	i	i
COc1ccccc1-n1cc(CN2CCN(CC(C)C)C(CCO)C2)cn1 (configuration not stated)	i	i	-1.1	i	i	i
CNc1nc2cccnc2s1	i	i	-0.23	i	i	i
S=C(NCCc1cnc[nH]1)NC1CCCC1	i	i	0.81	i	98*	i
Cc1nn(C(C)C(=O)NCCCN2CCCCCC2)c(=O)c2cc3sccc3n12 (configuration not stated)	i	i	0.09	i	i	i
COc1ccc(Nc2nc(C)c3ccccc3n2)cc1	i	i	1	i	i	i
O=C(OCc1ccccc1)/C(=C/c1cccc(Br)c1)NC(=O)c1ccco1	i	i	0.62	i	i	i
CC1(C(=O)N2CCN(Cc3ccccc3Cl)CC2)CC1(Cl)Cl (configuration not stated)	i	i	-1.3	i	i	i
CN(C)C(CNC(=O)c1ccc(C2SCCS2)cc1)c1ccccc1 (configuration not stated)	i	i	4.9e-16	-5*	i	i
CN(C)C(CNC(=S)Nc1ccccc1)c1cccnc1 (configuration not stated)	i	i	-0.03	i	75*	i
O=C(N/N=C/c1cccnc1)C(O)c1ccccc1 (configuration not stated)	i	i	-0.01	i	i	i
Cc1ccc(C2Cc3cc(O)c(O)cc3CN2)cc1 (configuration not stated)	i	i	-7.5*	i	i	i
SMILES	TRPC4 PAM	TRPC6 inhibitor	Kir21 inh	TRPC4 block	TRPC4 act	TRPC6 activator
Cc1ccccc1N1CCN(CCC(=O)Nc2ccc(F)cc2)CC1	i	i	-2.7	i	i	i
COc1ccccc1C(=O)N1CCCC1(C#N)c1ccccc1 (configuration not stated)	i	i	0.04	i	i	i
CCn1c(C)nc2cc(C(=O)N/N=C/c3cccc(O)c3O)ccc21	77*	i	0.34	i	i	i
COc1ccc(OC)c(C(=O)N2CCC(C(=O)c3ccc(F)cc3)CC2)c1	i	i	-0.96	i	i	i
CCOc1ccc(N=c2cc(-c3ccc(OC)cc3)oc3ccccc23)cc1	i	i	1.2	i	i	i
Cc1onc(-c2ccccc2)c1C(=O)NNC(=S)NC(=O)c1ccc2c(c1)OCO2	i	i	-0.49	i	79*	i
COC(=O)c1cccc(CSc2nnc(C)s2)c1	i	i	0.98	i	i	i
CCCCNS(=O)(=O)c1ccc2nc(-c3cccnc3)cc(C(=O)NCCCN(CC)CC)c2c1	i	i	0.32	i	i	i
COc1ccc(-c2nn(-c3ccccc3)cc2CNCc2cccnc2)c(F)c1	i	i	-0.01	i	103*	i
COc1ccc(CCNCC(O)COc2ccc(Cl)cc2)cc1OC (configuration not stated)	i	i	0.51	i	i	i
O=C(Nc1ccccc1)C1=C[C@H](c2ccc3c(c2)OCO3)C[C@H](OCc2ccc(CO)cc2)O1	10*	i	0.82	i	i	i
C/C(=N\NS(=O)(=O)c1ccccc1)c1cc(Cl)cc(Cl)c1O	i	i	0.66	i	i	i
COc1ccc(-c2cc(=O)oc3c(C)c(O)c(CN(C)C)cc23)cc1	i	i	0.15	i	i	i
COc1ccc(CN2CCNC(=O)C2CC(=O)NC2Cc3ccccc3C2)c(OC)c1 (configuration not stated)	i	i	0.09	i	i	i
Cc1cc(OCc2cc(C(=O)N(C)CC3CCOCC3)no2)cc(C)c1Cl	i	i	-5.1*	i	i	i
Cc1noc(C)c1CSCC(=O)Nc1ccccc1N1CCCCC1	i	i	-9.9*	i	i	i
O=C(NCc1cccnc1)C1CCCN(Cc2cnn(-c3ccccc3)c2-n2cccc2)C1 (configuration not stated)	i	i	0.05	i	87*	i
Cc1c(C)n(Cc2ccccc2)c2ccc(C(=O)NCCN3CCOCC3)cc12	i	i	-1.6	i	i	i
O=C(Oc1cccc(C(=S)N2CCCCC2)c1)c1ccccc1	i	i	-0.37	i	i	i
O=C(c1cccc(C(=O)N(c2ccccn2)C2CCCCC2)c1)N(c1ccccn1)C1CCCCC1	i	i	0.42	i	i	i
CCOc1cc(Br)ccc1S(=O)(=O)N1CC(C)OC(C)C1 (configuration not stated)	i	i	-3.3	i	43*	i
OC(CN1CCN(Cc2ccccc2)CC1)Cn1c2ccccc2c2ccccc21 (configuration not stated)	i	i	-4.4*	i	i	i
CN(C)CCOc1ccc(C(C)(C)c2ccccc2)cc1	i	i	0.75	i	i	i
